The test system of assay [1] is GABA-A receptor alpha6beta3delta (++). As to the kind of experiment: Modulation of rat eGFP-fused GABA-A receptor alpha6beta3delta expressed in HEK293 cells up to 10 uM in presence of GABA by patch-clamp assay relative to control. Background: The patch-clamp technique gives a direct electrical read-out from membranes.
Assay [2] has as its target Gamma-aminobutyric acid receptor subunit alpha-1/beta-3 (Rattus norvegicus) (UniProt P62813+P63079). As to the kind of experiment: Modulation of rat […] GABA-A receptor alpha1beta3 expressed in HEK293 cells up to 10 uM in presence of GABA by patch-clamp assay relative to control. The assay is classed as cell-based. The gist of the method: (§1)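 Whole-cell patch clamp on eGFP-co-transfected HEK 293 cells expressing rat subunits, recorded 48 h post-transfection. KCl/KOH-based pipette solution, pH 7.2. Rising compound concentrations up to 10 µM co-applied with the receptor-specific GABA EC20. Peak currents fitted to a logistic function giving EC50, Hill coefficient and % modulation, mean ± S.E. of n experiments.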

For assay [3], the target named is Gamma-aminobutyric acid receptor subunit alpha-1/beta-3/gamma-2 (Rattus norvegicus) (UniProt P18508+P62813+P63079). As to the kind of experiment: Modulation of rat […] GABA-A receptor alpha1beta3gamma2 expressed in HEK293 cells up to 10 uM in presence of GABA by patch-clamp assay relative to control. The format is cell-based. A digest of the protocol: (§2)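 Rat GABA-A subunits were transiently co-transfected with eGFP into HEK293 cells on coverslips. Fluorescent cells were recorded by whole-cell patch clamp 48 h later; bath pH 7.4, KCl/KOH pipette pH 7.2. Compound was applied at increasing concentrations up to 10 µM with the receptor-specific GABA EC20. Peak currents were fitted logistically for EC50, Hill and % modulation, as mean ± S.E.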

Assay [4] has as its target T1, Gamma-aminobutyric acid receptor subunit alpha-6/beta-3/delta (Rattus norvegicus) (UniProt P18506+P30191+P63079). As to the kind of experiment: Agonist activity at rat […] GABA-A receptor alpha6beta3delta expressed in HEK293 cells assessed as ratio of I0 to GABA Imax at 10 uM in absence of GABA by patch-clamp assay. The assay is classed as cell-based. The gist of the method:
(§3)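 Whole-cell patch clamp on single fluorescent HEK 293 cells 48 h after transient co-transfection with rat subunit cDNAs plus eGFP. Extracellular solution 135 mM NaCl, 5.3 mM KCl, 2 mM CaCl2, 2 mM MgSO4, 10 mM HEPES pH 7.4, perfused 3 mL/min. Compound at 10 µM without GABA. Current expressed relative to 1 mM GABA at the same receptor (I0/Imax GABA), mean ± S.D. of n experiments.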

Assay [5] deals with Gamma-aminobutyric acid receptor subunit alpha-4/beta-3 (Rattus norvegicus, UniProt P28471+P63079). As to the kind of experiment: Modulation of rat […] GABA-A receptor alpha4beta3 expressed in HEK293 cells in presence of GABA by patch-clamp assay. The format is cell-based. A digest of the protocol: as §2
Gamma-aminobutyric acid receptor subunit alpha-4/beta-3, sequence (P28471 whole entry): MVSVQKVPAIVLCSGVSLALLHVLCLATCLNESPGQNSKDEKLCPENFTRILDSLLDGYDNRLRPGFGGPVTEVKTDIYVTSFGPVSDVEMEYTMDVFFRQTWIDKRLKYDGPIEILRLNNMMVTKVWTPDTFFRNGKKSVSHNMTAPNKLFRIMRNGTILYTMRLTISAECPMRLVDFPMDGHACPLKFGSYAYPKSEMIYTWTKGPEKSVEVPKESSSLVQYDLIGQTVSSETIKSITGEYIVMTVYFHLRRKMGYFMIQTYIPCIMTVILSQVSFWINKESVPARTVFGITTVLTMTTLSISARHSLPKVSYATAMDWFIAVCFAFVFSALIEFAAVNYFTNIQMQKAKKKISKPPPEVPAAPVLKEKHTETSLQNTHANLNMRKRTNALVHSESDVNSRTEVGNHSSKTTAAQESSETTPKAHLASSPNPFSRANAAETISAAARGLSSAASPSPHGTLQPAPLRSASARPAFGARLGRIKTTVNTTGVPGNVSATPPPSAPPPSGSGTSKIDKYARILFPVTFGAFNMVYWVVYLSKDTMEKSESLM
Gamma-aminobutyric acid receptor subunit alpha-4/beta-3, sequence (P63079 whole entry): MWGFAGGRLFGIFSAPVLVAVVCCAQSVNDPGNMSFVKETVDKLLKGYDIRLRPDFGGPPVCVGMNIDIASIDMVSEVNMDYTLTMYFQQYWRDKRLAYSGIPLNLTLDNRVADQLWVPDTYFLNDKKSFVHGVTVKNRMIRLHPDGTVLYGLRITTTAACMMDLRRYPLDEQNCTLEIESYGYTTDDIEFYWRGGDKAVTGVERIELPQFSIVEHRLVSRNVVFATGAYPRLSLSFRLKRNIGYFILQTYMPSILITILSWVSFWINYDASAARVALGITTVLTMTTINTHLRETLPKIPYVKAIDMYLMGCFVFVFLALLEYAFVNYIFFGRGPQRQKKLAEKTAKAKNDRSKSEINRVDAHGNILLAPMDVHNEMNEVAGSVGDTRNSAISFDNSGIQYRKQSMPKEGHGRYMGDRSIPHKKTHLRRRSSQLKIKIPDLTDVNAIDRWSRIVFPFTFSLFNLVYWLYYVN
The target of assay [6] is T2, Gamma-aminobutyric acid receptor subunit alpha-6/beta-3/delta (Rattus norvegicus, UniProt P18506+P30191+P63079). As to the kind of experiment: Displacement of [3H]EBOB from rat GABA-A receptor alpha6beta3delta expressed in HEK293 cell membranes after 90 mins by liquid scintillation counting analysis. A digest of the protocol:
(§4)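 Crude membranes from HEK 293 cells transiently Ca-phosphate-transfected with rat subunit cDNAs, harvested at 48 h. Membranes (150-200 µg protein) incubated with 3 nM [3H]EBOB in 50 mM Tris/citrate pH 7.3 plus 0.2 M NaCl. Compound up to 10 µM, final DMSO 0.1%, no GABA, 90 min at 21 °C. Bound radioligand collected by GF/C filtration and counted by scintillation.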
(Loss of bound radioactivity is the signal in a displacement assay; it reports binding, not function.)

The target in assay [7] is Gamma-aminobutyric acid receptor subunit alpha-6/beta-3 (Rattus norvegicus) (UniProt P30191+P63079). As to the kind of experiment: Agonist activity at rat […] GABA-A receptor alpha6beta3 expressed in HEK293 cells assessed as ratio of I0 to GABA Imax at 10 uM in absence of GABA by patch-clamp assay. The assay is classed as cell-based. A digest of the protocol:
as §3

The target of assay [8] is T3, Gamma-aminobutyric acid receptor subunit alpha-6/beta-3/gamma-2 (Rattus norvegicus, UniProt P18508+P30191+P63079). The assay can be described thus: Displacement of [3H]EBOB from rat GABA-A receptor alpha6beta3gamma2 expressed in HEK293 cell membranes after 90 mins in presence of GABA by liquid scintillation counting analysis.
T3 sequence (P18508 whole entry): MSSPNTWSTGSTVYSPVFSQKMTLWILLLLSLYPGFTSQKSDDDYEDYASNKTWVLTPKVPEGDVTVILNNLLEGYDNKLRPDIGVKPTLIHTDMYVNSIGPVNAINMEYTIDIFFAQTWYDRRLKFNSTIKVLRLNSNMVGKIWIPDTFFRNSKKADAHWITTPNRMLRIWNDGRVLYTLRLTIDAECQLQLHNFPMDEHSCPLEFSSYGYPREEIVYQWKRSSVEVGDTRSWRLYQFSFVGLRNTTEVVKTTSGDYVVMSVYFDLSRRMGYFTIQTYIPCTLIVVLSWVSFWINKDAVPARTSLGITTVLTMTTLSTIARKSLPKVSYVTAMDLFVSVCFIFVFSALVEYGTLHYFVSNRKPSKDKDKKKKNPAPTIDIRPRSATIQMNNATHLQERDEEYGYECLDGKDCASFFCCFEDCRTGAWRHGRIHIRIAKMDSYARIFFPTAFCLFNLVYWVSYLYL
T3 sequence (P30191 whole entry): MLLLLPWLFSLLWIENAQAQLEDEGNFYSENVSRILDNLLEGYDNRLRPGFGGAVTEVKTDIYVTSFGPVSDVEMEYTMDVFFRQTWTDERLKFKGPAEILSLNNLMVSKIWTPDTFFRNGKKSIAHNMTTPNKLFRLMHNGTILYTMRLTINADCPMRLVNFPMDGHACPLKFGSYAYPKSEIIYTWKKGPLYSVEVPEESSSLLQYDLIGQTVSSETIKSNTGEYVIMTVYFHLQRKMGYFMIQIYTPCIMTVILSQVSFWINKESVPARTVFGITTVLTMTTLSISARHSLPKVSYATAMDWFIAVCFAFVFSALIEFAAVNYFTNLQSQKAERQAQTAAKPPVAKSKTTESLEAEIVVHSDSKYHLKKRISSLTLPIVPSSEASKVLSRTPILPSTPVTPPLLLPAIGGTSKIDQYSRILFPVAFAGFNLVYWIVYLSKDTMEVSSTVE
T3 sequence (P63079 whole entry): as the sequence (P63079 whole entry) above
In assay [9] the target is Gamma-aminobutyric acid receptor subunit alpha-6/beta-2/delta (Rattus norvegicus) (UniProt P18506+P30191+P63138). As to the kind of experiment: Displacement of [3H]EBOB from rat GABA-A receptor alpha6beta2delta expressed in HEK293 cell membranes up to 10 uM after 90 mins by liquid scintillation counting analysis relative to control. The gist of the method: as §4
The species entered for assay [10] is Rattus norvegicus. The assay can be described thus: Selectivity ratio of IC50 for rat GABA-A receptor alpha6beta3delta expressed in HEK293 cells to IC50 for rat GABA-A receptor alpha6beta2delta expressed in HEK293 cells. The assay is classed as cell-based.
In assay [11] the target is T3, Gamma-aminobutyric acid receptor subunit alpha-6/beta-3/gamma-2. As to the kind of experiment: Displacement of [3H]EBOB from rat GABA-A receptor alpha6beta3gamma2 expressed in HEK293 cell membranes after 90 mins by liquid scintillation counting analysis. The gist of the method:
as §4

Assay [12] has as its target T2, Gamma-aminobutyric acid receptor subunit alpha-6/beta-3/delta. The assay can be described thus: (§5) Displacement of [3H]EBOB from rat GABA-A receptor alpha6beta3delta expressed in HEK293 cell membranes after 90 mins in presence of GABA by liquid scintillation counting analysis.
Assay [13] addresses T1, Gamma-aminobutyric acid receptor subunit alpha-6/beta-3/delta (Rattus norvegicus). Described as §5.
For assay [14], the species on record is Rattus norvegicus. The assay can be described thus: Selectivity ratio of IC50 for rat GABA-A receptor alpha4beta3 expressed in HEK293 cells to IC50 for rat GABA-A receptor alpha4beta3delta expressed in HEK293 cells. The assay is classed as cell-based.
Assay [15] deals with T1, Gamma-aminobutyric acid receptor subunit alpha-6/beta-3/delta (Rattus norvegicus). The assay can be described thus: Displacement of [3H]EBOB from rat GABA-A receptor alpha6beta3delta expressed in HEK293 cell membranes up to 10 uM after 90 mins by liquid scintillation counting analysis relative to control. The gist of the method: as §4
Assay [16] is filed under the species Rattus norvegicus. As to the kind of experiment: Selectivity ratio of IC50 for rat GABA-A receptor alpha6beta2 expressed in HEK293 cells to IC50 for rat GABA-A receptor alpha6beta2delta expressed in HEK293 cells. The format is cell-based.
The target in assay [17] is Gamma-aminobutyric acid receptor subunit alpha-1/beta-3 (Rattus norvegicus, UniProt P62813+P63079). The assay can be described thus: Modulation of rat […] GABA-A receptor alpha1beta3 expressed in HEK293 cells in presence of GABA by patch-clamp assay. The format is cell-based. The gist of the method:
as §1

Assay [18] deals with T4, Gamma-aminobutyric acid receptor subunit alpha-4/beta-3 (Rattus norvegicus) (UniProt P28471+P63079). The assay can be described thus: Modulation of rat […] GABA-A receptor alpha4beta3 expressed in HEK293 cells up to 10 uM in presence of GABA by patch-clamp assay relative to control. The format is cell-based. The gist of the method: as §2
The target in assay [19] is GABA-A receptor alpha6beta3delta (++). As to the kind of experiment: Modulation of rat eGFP-fused GABA-A receptor alpha6beta3delta expressed in HEK293 cells in presence of GABA by patch-clamp assay.
In assay [20] the target is T4, Gamma-aminobutyric acid receptor subunit alpha-4/beta-3 (Rattus norvegicus). The assay can be described thus: Displacement of [3H]EBOB from rat GABA-A receptor alpha4beta3 expressed in HEK293 cell membranes up to 10 uM after 90 mins by liquid scintillation counting analysis relative to control. A digest of the protocol: as §4
For assay [21], the species on record is Rattus norvegicus. As to the kind of experiment: Selectivity ratio of IC50 for rat GABA-A receptor alpha6beta2gamma2 expressed in HEK293 cells to IC50 for rat GABA-A receptor alpha6beta2delta expressed in HEK293 cells. The format is cell-based.

The term EC50 denotes the concentration at which the effect is half-maximal. As a reminder, the IC50 is the concentration that gives 50% inhibition.

T2 sequence (P18506 whole entry): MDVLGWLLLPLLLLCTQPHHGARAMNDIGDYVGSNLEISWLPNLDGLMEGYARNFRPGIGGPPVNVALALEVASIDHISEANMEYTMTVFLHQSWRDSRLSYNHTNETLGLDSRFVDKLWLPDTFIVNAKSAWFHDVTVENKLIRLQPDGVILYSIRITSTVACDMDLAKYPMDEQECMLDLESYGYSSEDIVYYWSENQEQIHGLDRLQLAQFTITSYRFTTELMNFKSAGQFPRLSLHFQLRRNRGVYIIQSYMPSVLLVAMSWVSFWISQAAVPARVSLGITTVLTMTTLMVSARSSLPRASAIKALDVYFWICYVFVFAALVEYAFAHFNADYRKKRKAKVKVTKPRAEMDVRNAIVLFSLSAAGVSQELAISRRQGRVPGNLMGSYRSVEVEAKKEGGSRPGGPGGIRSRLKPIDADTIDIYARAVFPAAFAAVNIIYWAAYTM
T2 sequence (P30191 whole entry): as the sequence (P30191 whole entry) above
T2 sequence (P63079 whole entry): as the sequence (P63079 whole entry) above
Gamma-aminobutyric acid receptor subunit alpha-1/beta-3, sequence (P62813 whole entry): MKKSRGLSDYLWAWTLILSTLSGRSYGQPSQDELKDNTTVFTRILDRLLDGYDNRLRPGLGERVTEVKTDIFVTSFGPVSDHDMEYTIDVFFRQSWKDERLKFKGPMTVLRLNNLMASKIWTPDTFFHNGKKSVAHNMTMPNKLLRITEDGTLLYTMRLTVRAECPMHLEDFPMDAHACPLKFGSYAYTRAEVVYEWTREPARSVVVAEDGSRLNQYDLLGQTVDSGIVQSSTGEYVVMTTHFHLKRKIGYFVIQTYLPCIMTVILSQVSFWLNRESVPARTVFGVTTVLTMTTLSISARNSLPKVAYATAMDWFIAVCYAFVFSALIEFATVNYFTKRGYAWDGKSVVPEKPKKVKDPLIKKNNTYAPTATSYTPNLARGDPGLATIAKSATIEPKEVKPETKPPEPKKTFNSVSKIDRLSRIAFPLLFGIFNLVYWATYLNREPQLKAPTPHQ
Gamma-aminobutyric acid receptor subunit alpha-1/beta-3, sequence (P63079 whole entry): as the sequence (P63079 whole entry) above

Turning to `O=C(Nc1c(-c2cccs2)nc2c(Br)cc(Br)cn12)c1ccc(Cl)cc1`, the Activity in assay [1] is 802%; in [2], 35%; in assay [3], 139%; in [18], 168%. In addition, the figures for the Ratio in assay [4] and in [7] were 1.04 and 1.48, respectively. The results for the EC50 in assay [5], in [17] and in assay [19] were 60 nM, 100 nM and 130 nM, respectively. For the same compound, the concentration for half-maximal inhibition (IC50) in assay [6] came to 310 nM; in assay [8], 1090 nM; in [11], 930 nM; in [12], 370 nM. Besides, the Imax in assay [9] came out at 82%; in assay [13] it was 88%; in assay [15], 84%; in [20] it was 80%. The Ratio IC50 stood at 2 in the assay filed under Rattus norvegicus [10], 4 in the assay filed under Rattus norvegicus [14], 4 in the assay filed under Rattus norvegicus [16] and 7 in the assay listed under Rattus norvegicus [21].

(Values after ChEMBL document CHEMBL4190374, “Structure-Function Evaluation of Imidazopyridine Derivatives Selective for δ-Subunit-Containing γ-Aminobutyric Acid Type A (GABAA) Receptors” (J Med Chem, 2018).)
